Measurements published in ChEMBL document CHEMBL3351994, “Synthesis and biological evaluation of novel millepachine derivatives as a new class of tubulin polymerization inhibitors” (J Med Chem, 2014).
In brackets after ≈: the same amount, converted by molar mass.

How the values were obtained:
Rattus norvegicus [1] = test: Volume of distribution at steady state in rat at 9 mg/kg, po; type: ADME, organism-based; design: dose 9 mg/kg, route oral; settings: in vivo
[2] = Solubility in PBS solution by nephelometry; type: physicochemical
How it was run: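 Maximum soluble concentration in PBS, determined by nephelometry.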

[3] = Antiproliferative activity against adriamycin resistant human MCF7/ADR cells assessed as inhibition of cell proliferation after 48 hrs by MTT assay; type: functional, cell-based; settings: NCI/ADR-RES
How it was run: (§1)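 Cells grown at 37 °C in humidified 5% CO2. K562, C26 and HCT lines in RPMI-1640; other lines in DMEM; both media with 10% FBS, penicillin and streptomycin. 1000 cells/well seeded, incubated overnight, then compound at various doses for 48 h. MTT added for 4 h, formazan dissolved in DMSO, absorbance read at 590 nm. IC50 from dose–response curves, mean ± SEM of at least three independent experiments.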

HepG2 [4] = test: Induction of cell cycle arrest in human HepG2 cells assessed as accumulation at S phase phase at 100 nM after 24 hrs by propidium iodide staining based flow cytometry (reference value: 30.6%); type: functional
[5] = Antiproliferative activity against cisplatin resistant human […] cells assessed as inhibition of cell proliferation after 48 hrs by MTT assay; type: functional, cell-based; settings: A2780cisR; how it was run: as §1
HepG2 [6] = test: Induction of cell cycle arrest in human HepG2 cells assessed as accumulation at G0/G1 phase at 50 nM after 24 hrs by propidium iodide staining based flow cytometry (reference value: 58.2%); type: functional
HepG2 [7] = test: Induction of apoptosis in human HepG2 cells assessed as late apoptotic cells at 50 nM after 48 hrs by annexin-V-FITC and propidium iodide staining based flow cytometry (reference value: 1.03%); type: functional
How it was run: (§2)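 HepG2 cells treated with 50, 100 or 200 nM compound or DMSO vehicle for 24 or 48 h at 37 °C. Labeled with annexin-V-FITC and PI and analyzed by flow cytometry. Cells classified as early apoptotic (annexin-V+/PI−), late apoptotic (annexin-V+/PI+) or necrotic (annexin-V−/PI+).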

HepG2 [8] = test: Induction of apoptosis in human HepG2 cells assessed as viable cells at 200 nM after 48 hrs by annexin-V-FITC and propidium iodide staining based flow cytometry (reference value: 93.2%); type: functional; settings: HepG2, 48 h, read-out: Activity
HepG2 [9] = test: Induction of apoptosis in human HepG2 cells assessed as necrotic cells at 100 nM after 24 hrs by annexin-V-FITC and propidium iodide staining based flow cytometry (reference value: 2.16%); type: functional; how it was run: as §2
HepG2 [10] = test: Induction of apoptosis in human HepG2 cells assessed as viable cells at 100 nM after 24 hrs by annexin-V-FITC and propidium iodide staining based flow cytometry (reference value: 93.2%); type: functional; settings: HepG2, 24 h, read-out: Activity
HepG2 [11] = test: Induction of apoptosis in human HepG2 cells assessed as late apoptotic cells at 200 nM after 48 hrs by annexin-V-FITC and propidium iodide staining based flow cytometry (reference value: 1.03%); type: functional; how it was run: as §2
HepG2 [12] = test: Induction of apoptosis in human HepG2 cells assessed as necrotic cells at 50 nM after 48 hrs by annexin-V-FITC and propidium iodide staining based flow cytometry (reference value: 2.16%); type: functional
[13] = Antiproliferative activity against taxol resistant human HCT8 cells assessed as inhibition of cell proliferation after 48 hrs by MTT assay; type: functional, cell-based; settings: HCT-8, 48 h; how it was run: as §1
HepG2 [14] = test: Induction of apoptosis in human HepG2 cells assessed as late apoptotic cells at 100 nM after 24 hrs by annexin-V-FITC and propidium iodide staining based flow cytometry (reference value: 1.03%); type: functional; how it was run: as §2
HepG2 [15] = test: Induction of apoptosis in human HepG2 cells assessed as early apoptotic cells at 200 nM after 48 hrs by annexin-V-FITC and propidium iodide staining based flow cytometry (reference value: 3.63%); type: functional; how it was run: as §2
[16] = Volume of distribution at steady state in rat at 2.25 mg/kg, iv; type: ADME, organism-based; design: dose 2.25 mg/kg, route intravenous; settings: in vivo, read-out: Vdss
HepG2 [17] = test: Induction of apoptosis in human HepG2 cells assessed as necrotic cells at 200 nM after 24 hrs by annexin-V-FITC and propidium iodide staining based flow cytometry (reference value: 2.16%); type: functional; how it was run: as §2
Rattus norvegicus [18] = test: AUC in rat at 2.25 mg/kg, iv; type: ADME, organism-based, Plasma; design: dose 2.25 mg/kg, route intravenous; settings: in vivo
How it was run: (§3)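 Rat pharmacokinetics; oral and intravenous dosing, with group sizes of 5, 5 and 4 rats. Parameters derived: systemic clearance, volume of distribution, area under the plasma concentration–time curve, maximum plasma concentration and percent oral bioavailability.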

[19] = Cmax in rat at 2.25 mg/kg, iv; type: ADME, organism-based; design: dose 2.25 mg/kg, route intravenous; settings: in vivo; how it was run: as §3
HepG2 [20] = test: Induction of apoptosis in human HepG2 cells assessed as necrotic cells at 100 nM after 48 hrs by annexin-V-FITC and propidium iodide staining based flow cytometry (reference value: 2.16%); type: functional; how it was run: as §2
HepG2 [21] = test: Induction of cell cycle arrest in human HepG2 cells assessed as accumulation at G0/G1 phase at 100 nM after 24 hrs by propidium iodide staining based flow cytometry (reference value: 58.2%); type: functional
A-375 = test: Antiproliferative activity against human A375 cells assessed as inhibition of cell proliferation after 48 hrs by MTT assay; type: functional, cell-based; settings: A-375, 48 h; how it was run: as §1
HepG2 [22] = test: Induction of apoptosis in human HepG2 cells assessed as late apoptotic cells at 100 nM after 48 hrs by annexin-V-FITC and propidium iodide staining based flow cytometry (reference value: 1.03%); type: functional; how it was run: as §2
Rattus norvegicus [23] = test: Systemic clearance in rat at 9 mg/kg, po; type: ADME, organism-based; design: dose 9 mg/kg, route oral; settings: in vivo
[24] = Antiproliferative activity against human DLD1 cells assessed as inhibition of cell proliferation after 48 hrs by MTT assay; type: functional, cell-based; settings: DLD-1, 48 h; how it was run: as §1
K562 = test: Antiproliferative activity against human K562 cells assessed as inhibition of cell proliferation after 48 hrs by MTT assay; type: functional, cell-based; settings: K562, 48 h; how it was run: as §1
[25] = Cmax in rat at 9 mg/kg, po; type: ADME, organism-based; design: dose 9 mg/kg, route oral; settings: in vivo; how it was run: as §3
AGS = test: Antiproliferative activity against human AGS cells assessed as inhibition of cell proliferation after 48 hrs by MTT assay; type: functional, cell-based; how it was run: as §1
HepG2 [26] = test: Induction of cell cycle arrest in human HepG2 cells assessed as accumulation at S phase phase at 200 nM after 24 hrs by propidium iodide staining based flow cytometry (reference value: 30.6%); type: functional
HepG2 [27] = test: Induction of apoptosis in human HepG2 cells assessed as necrotic cells at 50 nM after 24 hrs by annexin-V-FITC and propidium iodide staining based flow cytometry (reference value: 2.16%); type: functional
HepG2 [28] = test: Induction of apoptosis in human HepG2 cells assessed as necrotic cells at 200 nM after 48 hrs by annexin-V-FITC and propidium iodide staining based flow cytometry (reference value: 2.16%); type: functional
HepG2 [29] = test: Induction of cell cycle arrest in human HepG2 cells assessed as accumulation at G2/M phase phase at 200 nM after 24 hrs by propidium iodide staining based flow cytometry (reference value: 11.2%); type: functional
[30] = Oral bioavailability in rat at 9 mg/kg; type: ADME, organism-based; settings: in vivo
Rattus norvegicus [31] = test: Systemic clearance in rat at 2.25 mg/kg, iv; type: ADME, organism-based; design: dose 2.25 mg/kg, route intravenous; settings: in vivo
HepG2 [32] = test: Induction of apoptosis in human HepG2 cells assessed as early apoptotic cells at 50 nM after 48 hrs by annexin-V-FITC and propidium iodide staining based flow cytometry (reference value: 3.63%); type: functional; how it was run: as §2

SMILES: COc1ccc(/C=C/C(=O)c2ccc(OC)c3c2OC(C)(C)C=C3)cc1N
- Vdss (Rattus norvegicus [1]): 25 L/kg
- solubility kinetic [2]: 8 µg/mL (≈ 21.9 µM)
- IC50 [3]: 0.017 µM
- Activity (HepG2 [4]): 27.8%
- IC50 [5]: 0.014 µM
- Activity (HepG2 [6]): 56.6%
- Activity (HepG2 [7]): 17.69%
- viability at 0.2 µM (HepG2 [8]): 41.7%
- Activity (HepG2 [9]): 3.83%
- viability at 0.1 µM (HepG2 [10]): 74.1%
- Activity (HepG2 [11]): 34.72%
- Activity (HepG2 [12]): 2.76%
- IC50 [13]: 0.152 µM
- Activity (HepG2 [14]): 12.43%
- Activity (HepG2 [15]): 20.14%
- Vd [16]: 21 L/kg
- Activity (HepG2 [17]): 1.95%
- AUC (Rattus norvegicus [18]): 1810 ng·h/mL
- Cmax [19]: 2940 ng/mL
- Activity (HepG2 [20]): 5.45%
- Activity (HepG2 [21]): 34.8%
- IC50 (A-375): 0.022 µM
- Activity (HepG2 [22]): 29.45%
- CL (Rattus norvegicus [23]): 98.3 mL/min/kg
- IC50 [24]: 0.018 µM
- IC50 (K562): 0.018 µM
- Cmax [25]: 519 ng/mL
- IC50 (AGS): 0.01 µM
- Activity (HepG2 [26]): 19.1%
- Activity (HepG2 [27]): 4.71%
- Activity (HepG2 [28]): 3.54%
- Activity (HepG2 [29]): 43.3%
- bioavailability [30]: 28%
- CL (Rattus norvegicus [31]): 20 mL/min/kg
- Activity (HepG2 [32]): 13.45%
